Source: PubChem
Lipid droplet – inhibitors of hepatocyte lipid droplet formation, primary screen, imaging, high-throughput imaging, BODIPY stain; AML12 mouse hepatocytes, oleate lipid droplets; inhibition, % at 6.5 µM; 240,000 compounds, 0.4% hits; AID 1656, 2009;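 active means lipid droplet intensity inhibited by at least 50%, with more than 500 cells counted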
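Assay system: AML12 mouse liver cells | Compound: 6.5 µM single-point dosing | Schedule: Overnight exposure | Technique: Fluorescence imaging, 20x objective, two fields per well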
NOD2-RIPK2 inh – NOD2-RIPK2 binding disruptors in cells, primary screen, fluorescence, CHO cells, BLA complementation | CCF4 ratio | Receptor-interacting serine/threonine-protein kinase 2 (Homo sapiens), O43353 | AID 624267, 2012 | inhibition, % at 4.98 µM | 360,000 compounds, 0.38% hits; in the data active means inhibition above about 21%;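 further: 0% = vehicle only and 100% = reference blocker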
Target sequence (O43353 whole entry, looked up): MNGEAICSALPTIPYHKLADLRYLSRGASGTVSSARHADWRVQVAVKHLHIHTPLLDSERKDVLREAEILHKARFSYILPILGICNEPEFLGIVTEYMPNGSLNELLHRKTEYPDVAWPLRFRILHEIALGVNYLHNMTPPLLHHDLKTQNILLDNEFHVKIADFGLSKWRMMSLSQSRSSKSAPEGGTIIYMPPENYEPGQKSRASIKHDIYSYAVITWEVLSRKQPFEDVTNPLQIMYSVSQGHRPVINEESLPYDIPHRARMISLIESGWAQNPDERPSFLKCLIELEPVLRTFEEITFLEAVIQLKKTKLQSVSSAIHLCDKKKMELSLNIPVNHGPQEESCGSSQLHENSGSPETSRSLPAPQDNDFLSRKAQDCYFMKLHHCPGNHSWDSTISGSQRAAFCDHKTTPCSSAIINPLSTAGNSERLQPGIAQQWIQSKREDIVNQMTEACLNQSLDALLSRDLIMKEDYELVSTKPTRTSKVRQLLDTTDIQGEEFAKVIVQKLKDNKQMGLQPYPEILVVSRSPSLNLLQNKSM
SR-BI HDL uptake – inhibitors of SR-BI mediated HDL lipid uptake, primary screen, ldlA[mSR-BI] cells, fluorescence, single point; Scavenger receptor class B member 1 (Mus musculus), Q61009; inhibition, % at 12.5 µM; ldlA[mSR-BI] CHO cells, DiI-HDL uptake fluorescence, 3 h; 320,000 compounds, 0.96% hits; AID 488896, 2010;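 active means mean replicate inhibition of at least 70% and a set share of replicates each scoring 70 or more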;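 further: 0% = median of neutral control wells and 100% = median of positive control wells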
TLR9-MyD88 inh – inhibitors of TLR9-MyD88 association in cells, primary screen, cell-based, CHO, BLA complementation, fluorescence; Toll-like receptor 9 (Homo sapiens) + Myeloid differentiation primary response protein …; CCF4 FRET ratio; inhibition, % at 4.98 µM; 340,000 compounds, 0.21% hits;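 active means inhibition above the mean over all tested compounds plus 3 SD, cut at about 21% in these data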;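 further: 0% = DMSO only wells and 100% = clavulanate BLA inhibitor control wells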
TLR4 MyD88 comp – inhibitors of TLR4-MyD88 association in cells, primary screen, cell-based, HeLa CL3-4, BLA complementation, FRET ratio; Toll-like receptor 4 (Homo sapiens) + Myeloid differentiation primary response protein …; HeLa CL3-4 TLR4/MyD88 BLA complementation; inhibition, % at 8.4 µM; 200,000 compounds, 0.18% hits; in the data active means inhibition above about 25%;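 further: 0% = vehicle and 100% = reference inhibitor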
SR-BI uptake up – activators of SR-BI mediated DiI-HDL uptake, primary screen, ldlA[mSR-BI] CHO cells, DiI fluorescence | 320,000 compounds, 0.096% hits | activation, % at 12.5 µM | 3 h; 100 = double the neutral-control signal;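 active means mean replicate activation of at least 60% and every replicate at or above 60%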;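 further: 0% = median plate neutral-control signal and 100% = twice that signal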
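Test system: SR-BI-overexpressing, LDLR-lacking CHO cells; Medium: Ham's F12 with 0.5% BSA, HEPES 25 mM, pH 7.4; Schedule: 3 h, 37 °C; Technique: bottom-read fluorescence, 550/595 nm.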
* = called active by the depositor; u = inconclusive; x = no result shown. Rows were chosen to be rich in hits. Some 1.6% of all compounds tested hit in one or more screens of this group.

SMILES | Lipid droplet | NOD2-RIPK2 inh | SR-BI HDL uptake | TLR9-MyD88 inh | TLR4 MyD88 comp | SR-BI uptake up
Cc1ccc(COc2ccc(/C=N/NC(=O)c3nnn(-c4nonc4N)c3COc3ccc(F)cc3)cc2)cc1 | -4 | 9 | 71* | -2 | x | -71
CCOc1cc(NC(=O)C2CC2)c(OCC)cc1NC(=O)c1ccccc1OCC | -9 | -11 | 72* | 1 | x | -72
Cc1ccc(NC(=O)c2cc3cccc([N+](=O)[O-])c3[nH]2)cc1 | 4 | -5 | 79* | 7 | x | -79
COc1ccc(N=Nc2c(C)[nH]c3ccccc23)cc1 | x | -2 | 88* | 13 | x | -88
CCOc1ccccc1NC(=O)C(=O)N/N=C/c1cc(Br)ccc1O | -13 | -2 | 126* | -6 | 4 | -126
O=C(CCCc1nc(-c2ccc(Cl)cc2)no1)NC1CCCC1 | -27 | 0 | 15 | -12 | x | -15
COc1ccc(-c2cc(C(=O)NCCc3ccc(S(N)(=O)=O)cc3)c3ccccc3n2)cc1 | -4 | -8 | 56 | 3 | -3 | -56
Cc1oc(-c2cc(F)ccc2F)nc1CN1CCN(c2ncnc3ccccc23)CC1 | -19 | -8 | 20 | 4 | 4 | -20
NC(=O)c1c(NC(=O)c2ccccc2F)sc2c1CCC2 | x | 1 | x | 1 | x | x
COc1ccc(/C=C(/NC(=O)c2ccccc2)C(=O)N/N=C/c2sccc2C)cc1 | -3 | 5 | 78* | -2 | -6 | -78
O=C(/C=C/NNC(=O)c1ccccc1)c1ccc([N+](=O)[O-])cc1 | -4 | 0 | 123* | 4 | 0 | -123
O=C(Nc1ccc(-c2nc3ccccc3o2)cc1)c1ccc(N2CCOCC2)c([N+](=O)[O-])c1 | x | -6 | 81* | -6 | 1 | -81
CCCc1cc(C(=O)OC)c2ccccc2n1 | 0 | 0 | -77 | -9 | -18 | 77*
CCc1nc2ccc(C(=O)NCCc3ccccc3OC)cc2nc1CC | -7 | -1 | 17 | -1 | x | -17
NC(=O)C1CN(C(=O)c2cccc(S(=O)(=O)N3CCc4ccccc43)c2)c2ccccc2O1 (stereo unspecified) | x | -7 | 0 | 3 | x | 0
Cc1ccc(OCc2cc(C(=O)N3CCCC3)no2)cn1 | -7 | 0 | -11 | -1 | x | 11
CCN(CC)S(=O)(=O)c1cccc(NC(=O)/C=C/c2ccc([N+](=O)[O-])cc2)c1 | 4 | -4 | 76* | -6 | 2 | -76
CC1CCN(S(=O)(=O)c2ccc3c(c2)N(CC(=O)NCCCN2C(C)CCCC2C)C(=O)CO3)CC1 (stereo unspecified) | 27 | -10 | -20 | 2 | x | 20
Cc1cc(C(=O)COC(=O)c2ccc(O)cc2)c(C)n1CCc1ccc(F)cc1 | -10 | 2 | 74* | 5 | 4 | -74
CCOCCCNc1ccc(N2C(=O)CCCC2=O)cc1[N+](=O)[O-] | -6 | 0 | 9 | -9 | x | -9
O=C(Oc1ccc2c(c1)O/C(=C\c1ccncc1)C2=O)c1cccs1 | 6 | 8 | -22 | x | x | 22
Cc1ccc([C@H]2N[C@]3(CCCN(Cc4ccc(Cl)cc4)C3=O)[C@H]3C(=O)N(Cc4ccccc4)C(=O)[C@@H]23)cc1 | x | 2 | x | -3 | x | x
CCOc1ccc(C(=O)Nc2cccc(-c3nc4cccnc4o3)c2)cc1Cl | x | -9 | 83* | -4 | 1 | -83
Cc1ccc(O)c(NC2=C(Cl)C(=O)N(Cc3ccccc3)C2=O)c1 | -16 | 5 | 77* | 8 | -1 | -77
O=C(C1=C[C@@H](c2ccc(Br)cc2)C[C@@H](OCc2ccc(CO)cc2)O1)N1CCN(Cc2ccccc2)CC1 | -12 | 0 | -63 | -10 | -9 | 63*
SMILES | Lipid droplet | NOD2-RIPK2 inh | SR-BI HDL uptake | TLR9-MyD88 inh | TLR4 MyD88 comp | SR-BI uptake up
COc1ccc(/C=C/C(=O)Oc2ccc(C)c(C)c2)cc1OC | 25 | -3 | 3 | -5 | -4 | -3
CCN(CC)C(=O)/C(=C/c1ccc2c(c1)OCO2)NC(=O)c1ccc(Br)cc1 | -19 | 5 | 75* | 3 | 12 | -75
CC(C)c1ccc(-n2c(-c3ccccc3)c[n+]3c2CCc2ccccc2-3)cc1 | -46 | 12 | 2 | -5 | 25 | -2
CCOC(=O)c1ccc(NC(=O)c2ccc(OC(C)C)c(OC)c2)cc1 | x | 7 | 92* | -6 | 21 | -92
COc1ccc([C@H]2/C=C\CN(C(=O)c3ccc(C)cc3)[C@@H](C)C(=O)N2Cc2ccc(F)cc2)cc1 | x | 1 | -14 | -4 | x | 14
CCc1c(C#N)c(SCCC(=O)Nc2ccc(C)cc2)nc2c1C(=O)CC(C)(C)C2 | 42 | 1 | 73* | -2 | -7 | -73
CS(=O)(=O)N(CC(=O)N1CCN(c2ccccc2F)CC1)c1cccc(C(F)(F)F)c1 | x | -3 | -31 | 7 | 3 | 31
COc1cccc(N2CCN(CC(=O)NC3=Nc4ccccc4N=C(C)C3c3ccccc3)CC2)c1 (stereo unspecified) | -22 | -7 | 8 | x | x | -8
N#Cc1ccc(Nc2nc(-c3ccccc3)c(C(=O)c3ccccc3)s2)cc1 | x | -5 | x | x | x | x
COc1cccc(-n2nc(C#N)c(Cl)cc2=O)c1 | u | 70* | -9 | 17 | 6 | 9
CCC(=O)N(CC)c1nc(-c2ccc(OC)cc2)cs1 | x | -2 | 87* | -2 | -9 | -87
COc1ccc(S(=O)(=O)N2CCCCCC2)cc1C(=O)N(C)CCOc1ccccc1 | x | 6 | -24 | -1 | x | 24
Cc1cnc(NC(=O)c2ccc(OCC3CCCO3)cc2)s1 (stereo unspecified) | -5 | 0 | -1 | 7 | -7 | 1
CC(C)C(=O)N1CCC(n2nccc2NC(=O)CCOc2ccccc2)CC1 | -2 | -3 | 3 | -8 | x | -3
Oc1ccc(Br)cc1-c1cc(-c2ccc(Cl)cc2)n[nH]1 | 6 | -2 | 75* | 1 | 12 | -75
Cc1cccc(COc2ccccc2C(=O)OCC(=O)N(C)c2c(N)n(Cc3ccccc3)c(=O)[nH]c2=O)c1 | -1 | -2 | 87* | -9 | x | -87
Cc1ccc(S(=O)(=O)Nc2ccccc2N=Cc2c(F)c(F)c(F)c(F)c2F)cc1 | x | -1 | 92* | -11 | x | -92
COc1cccc(CN(C)CC(=O)Nc2cc3oc4ccccc4c3cc2OC)c1 | -3 | -3 | 78* | -5 | 3 | -78
CCOc1ncccc1C(=O)OC(C)C(=O)NC1CCCCC1 (stereo unspecified) | x | 9 | -1 | 1 | x | 1
CCOc1ccc(N(CC(=O)NC2CCCCC2)S(=O)(=O)c2ccccc2)cc1 | -8 | -13 | x | -2 | x | x
Cc1ccc(Cl)cc1Nc1nc(-c2sc(NC(=O)c3cccc(Cl)c3)nc2C)cs1 | x | x | x | x | 1 | x
CCOC(=O)c1cc2c(C(F)(F)F)cc(-c3ccccc3)nc2o1 | x | 3 | 76* | -8 | 8 | -76
